Experimental data as given in ChEMBL document CHEMBL1155226, “Design, synthesis, and structure-activity relationship of a novel series of 2-aryl 5-(4-oxo-3-phenethyl-2-thioxothiazolidinylidenemethyl)furans as HIV-1 entry inhibitors” (J Med Chem, 2009).

Columns and labels:
[1] = system: Human immunodeficiency virus 1; test: Antiviral activity against HIV1 isolate 94UG103 replication in human PBMC assessed as inhibition of p24 production after 7 days by ELISA; details: Human immunodeficiency virus 1, isolate 94UG103, 168 h
[2] = system: Human immunodeficiency virus 1; test: Antiviral activity against HIV1 3B replication in human MT2 cells exposed to light assessed as inhibition of p24 production after 4 days by ELISA; details: Human immunodeficiency virus 1, 3B, MT2, 96 h
MT2 = test: Cytotoxicity against human MT2 cells after 4 days by XTT assay; type: cell-based; details: mt2, 96 h
Method in brief: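 Graded compound concentrations mixed with equal volume of MT-2 cells (5×10^5/mL), 37 °C for 4 days. XTT (1 mg/mL) with 0.02 μM phenazine methosulphate added, absorbance at 450 nm read after 4 h; CC50 calculated with CalcuSyn.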

[3] = Selectivity index, ratio of CC50 for human MT2 cells to EC50 for HIV1 3B replication in human MT2 cells exposed to light; type: toxicity, cell-based; details: read-out: Ratio CC50/EC50
[4] = system: Human immunodeficiency virus 1; test: Antiviral activity against HIV1 3B replication in human MT2 cells under dark condition assessed as inhibition of p24 production after 4 days by ELISA; details: Human immunodeficiency virus 1, 3B, MT2, 96 h

**Q.** For `O=C(O)c1cc(-c2ccc(/C=C3\SC(=S)N(CCc4ccccc4)C3=O)o2)cnc1Br`, which EC50 [1] is on record?
**A.** Its EC50 is 353 nM.

**Q.** And the EC50 [2]?
**A.** Its EC50 is 268 nM.

**Q.** What about the CC50 (MT2) of the same compound?
**A.** The CC50 was 5530 nM.

**Q.** What about the selectivity ratio [3] of the same compound?
**A.** The selectivity ratio was 40.

**Q.** What about the EC50 [4] of the same compound?
**A.** The EC50 was 227 nM.

**Q.** What does the source list for `O=C(O)c1cc(-c2ccc(/C=C3\SC(=S)N(CCc4ccccc4)C3=O)o2)ccc1F`?
**A.** EC50 [1]: 246 nM; EC50 [2]: 71 nM; CC50 (MT2): 27000 nM; selectivity ratio [3]: 380; EC50 [4]: 291 nM

**Q.** Which results are given for `O=C(O)c1cc(-c2ccc(/C=C3\SC(=S)N(CCc4ccccc4)C3=O)o2)ccc1O`?
**A.** EC50 [1]: 2660 nM; EC50 [2]: 1280 nM; CC50 (MT2): 14800 nM; selectivity ratio [3]: 12; EC50 [4]: 261 nM

**Q.** For `O=C(O)c1cc(-c2ccc(/C=C3\SC(=S)N(CCc4ccccc4)C3=O)o2)cnc1Cl`, which EC50 [1] is on record?
**A.** The EC50 was 598 nM.

**Q.** What about the EC50 [2] of the same compound?
**A.** The EC50 was 232 nM.

**Q.** What about the CC50 (MT2) of the same compound?
**A.** Its CC50 is 38400 nM.

**Q.** What about the selectivity ratio [3] of the same compound?
**A.** The selectivity ratio was 165.

**Q.** And the EC50 [4]?
**A.** The EC50 was 1010 nM.

**Q.** What does the source list for `O=C(O)c1cccc(-c2ccc(/C=C3\SC(=S)N(CCc4ccccc4)C3=O)o2)c1`?
**A.** EC50 [1]: 74 nM; EC50 [2]: 44 nM; CC50 (MT2): 19400 nM; selectivity ratio [3]: 440; EC50 [4]: 98 nM

**Q.** Which EC50 [1] does the source give for `CCc1ccc(-c2ccc(/C=C3\SC(=S)N(CCc4ccccc4)C3=O)o2)cc1C(=O)O` here?
**A.** Its EC50 is 177 nM.

**Q.** And the EC50 [2]?
**A.** Its EC50 is 81 nM.

**Q.** And the CC50 (MT2)?
**A.** Its CC50 is 17400 nM.

**Q.** And the selectivity ratio [3]?
**A.** Its selectivity ratio is 215.

**Q.** What about the EC50 [4] of the same compound?
**A.** The EC50 was 30 nM.

**Q.** Which results are given for `Cc1c(C(=O)O)cccc1-c1ccc(/C=C2\SC(=S)N(CCc3ccccc3)C2=O)o1`?
**A.** EC50 [1]: 648 nM; EC50 [2]: 43 nM; CC50 (MT2): 26800 nM; selectivity ratio [3]: 624; EC50 [4]: 92 nM

**Q.** What does the source list for `Cc1c(C(=O)O)cncc1-c1ccc(/C=C2\SC(=S)N(CCc3ccccc3)C2=O)o1`?
**A.** EC50 [1]: 4040 nM; EC50 [2]: 390 nM; CC50 (MT2): 78900 nM; selectivity ratio [3]: 202; EC50 [4]: 538 nM

**Q.** With `O=C(O)c1cccc(-c2ccc(/C=C3\SC(=S)N(CCc4ccccc4)C3=O)o2)c1Cl` as the compound, how does the EC50 [1] read?
**A.** Its EC50 is 33 nM.

**Q.** What about the EC50 [2] of the same compound?
**A.** The EC50 was 64 nM.

**Q.** And the CC50 (MT2)?
**A.** Its CC50 is 6730 nM.

**Q.** And the selectivity ratio [3]?
**A.** The selectivity ratio was 105.

**Q.** What about the EC50 [4] of the same compound?
**A.** Its EC50 is 78 nM.

**Q.** Which EC50 [1] does the source give for `Cc1ccc(-c2ccc(/C=C3\SC(=S)N(CCc4ccccc4)C3=O)o2)cc1C(=O)O` here?
**A.** The EC50 was 70 nM.

**Q.** What about the EC50 [2] of the same compound?
**A.** Its EC50 is 99 nM.

**Q.** What about the CC50 (MT2) of the same compound?
**A.** The CC50 was 42100 nM.

**Q.** And the selectivity ratio [3]?
**A.** The selectivity ratio was 426.

**Q.** What about the EC50 [4] of the same compound?
**A.** Its EC50 is 31 nM.

**Q.** What does the source list for `O=C(O)c1cc(-c2ccc(/C=C3\SC(=S)N(CCc4ccccc4)C3=O)o2)ccc1Br`?
**A.** EC50 [1]: 165 nM; EC50 [2]: 317 nM; CC50 (MT2): 3290 nM; selectivity ratio [3]: 10; EC50 [4]: 158 nM

**Q.** Which EC50 [1] does the source give for `O=C(O)c1cc(-c2ccc(/C=C3\SC(=S)N(CCc4ccccc4)C3=O)o2)ccc1Cl` here?
**A.** The EC50 was 73 nM.

**Q.** What about the EC50 [2] of the same compound?
**A.** Its EC50 is 51 nM.

**Q.** What about the CC50 (MT2) of the same compound?
**A.** The CC50 was 16800 nM.

**Q.** What about the selectivity ratio [3] of the same compound?
**A.** The selectivity ratio was 330.

**Q.** What about the EC50 [4] of the same compound?
**A.** Its EC50 is 17 nM.

**Q.** Which EC50 [1] does the source give for `COc1ccc(-c2ccc(/C=C3\SC(=S)N(CCc4ccccc4)C3=O)o2)cc1C(=O)O` here?
**A.** Its EC50 is 2230 nM.

**Q.** And the EC50 [2]?
**A.** Its EC50 is 1300 nM.

**Q.** And the CC50 (MT2)?
**A.** The CC50 was 28700 nM.

**Q.** What about the selectivity ratio [3] of the same compound?
**A.** Its selectivity ratio is 22.

**Q.** What about the EC50 [4] of the same compound?
**A.** Its EC50 is 266 nM.

**Q.** With `O=C(O)c1cccc(-c2ccc(/C=C3\SC(=S)N(CCc4ccccc4)C3=O)o2)c1F` as the compound, how does the EC50 [1] read?
**A.** The EC50 was 801 nM.

**Q.** What about the EC50 [2] of the same compound?
**A.** Its EC50 is 94 nM.

**Q.** And the CC50 (MT2)?
**A.** Its CC50 is 78300 nM.

**Q.** And the selectivity ratio [3]?
**A.** The selectivity ratio was 835.

**Q.** What about the EC50 [4] of the same compound?
**A.** The EC50 was 59 nM.

**Q.** What does the source list for `O=C(O)c1cncc(-c2ccc(/C=C3\SC(=S)N(CCc4ccccc4)C3=O)o2)c1`?
**A.** EC50 [1]: 442 nM; EC50 [2]: 42 nM; CC50 (MT2): 38400 nM; selectivity ratio [3]: 915; EC50 [4]: 71 nM
